# This is a sample that favours compounds with a hit; in the whole collection about 1.9% have one here.
# HCV NS3 hel inh – blocks Hepatitis C virus NS3 helicase unwinding; NS3 helicase DNA unwinding, Cy5 molecular beacon fluorescence; inhibition, % at 10.9 µM; 0.56% of 290,000 active; AID 1800;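 active = inhibition above the mean of all tested compounds plus 3 SD, set per campaign, cut at about 35% in these data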;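 also: 0% = DMSO wells and 100% = thioflavine S control wells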
#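 test system = hepatitis C virus NS3 helicase domain fragment enzyme | reagent = annealed dual-labelled DNA beacon duplex, ATP-started | times = 1 h at 25 °C | detection = Cy5 fluorescence, 0 and 60 min reads | read-out basis = percent inhibition from t60/t0 fluorescence ratio | control set = DMSO and thioflavine S | replication = one well per compound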
# PP1 counter – blocks human PP1-alpha phosphatase, a PP5 counter-screen; P62136; purified PP1alpha, OMFP fluorescence; inhibition, % at 6.7 µM; 0.9% of 320,000 active; AID 2235;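 active = inhibition above the mean inhibition of all tested compounds plus 3 SD, computed separately for each screening campaign, cut at about 15% in these data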
# HIF act – HIF pathway transcriptional activation. U2OS HRE-luciferase reporter, luminescence; normalized: DMSO 0%, desferrioxamine 100%. activation, % at 7.5 µM (by protocol). 0.32% of 300,000 active. AID 1910;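 active = mean activation of at least 10% of the iron chelator positive control signal, with at least half of replicates also reaching 10%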
# FID counter – fluorescent intercalator displacement, NS3 helicase counter-screen. AID 1845. 0.17% of 290,000 active. DNA fluorescent intercalator displacement, fluorescence. inhibition, % at 7.9 µM; in the data active = inhibition above about 37%;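 also: 0% = vehicle and 100% = reference compound; higher means more ethidium bromide displaced from hairpin DNA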
# PP5 primary – inhibitors of human protein phosphatase 5 (PP5). P53041. purified PP5c, OMFP substrate fluorescence. inhibition, % at 6.7 µM. 0.18% of 320,000 active;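 active = inhibition above the campaign's mean inhibition across all tested compounds plus 3 SD, cut at about 9.5% in these data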;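 also: 0% = DMSO only and 100% = 100 µM cantharidin control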
# Target sequence (P53041 whole entry, looked up): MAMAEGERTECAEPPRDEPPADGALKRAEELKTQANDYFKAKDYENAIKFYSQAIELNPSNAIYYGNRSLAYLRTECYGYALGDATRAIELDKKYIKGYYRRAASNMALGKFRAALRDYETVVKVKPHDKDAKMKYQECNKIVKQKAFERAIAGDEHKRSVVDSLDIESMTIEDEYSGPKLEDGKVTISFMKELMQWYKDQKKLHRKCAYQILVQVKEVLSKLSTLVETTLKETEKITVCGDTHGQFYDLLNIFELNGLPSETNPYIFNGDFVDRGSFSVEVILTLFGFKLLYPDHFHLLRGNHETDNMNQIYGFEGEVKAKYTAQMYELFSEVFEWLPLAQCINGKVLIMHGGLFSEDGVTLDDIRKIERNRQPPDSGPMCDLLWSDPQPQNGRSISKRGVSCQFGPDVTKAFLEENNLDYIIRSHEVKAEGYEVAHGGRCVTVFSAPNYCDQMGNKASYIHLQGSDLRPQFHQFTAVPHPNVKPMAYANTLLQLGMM
# PP1 inh confirm – confirmation of human PP1 phosphatase inhibitors | shares compounds with PP1 counter | purified PP1alpha, OMFP substrate fluorescence | inhibition, % at 6.7 µM | 52% of 1,900 active | AID 2358;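 active = mean PP1 inhibition above a set limit taken from the earlier primary screen, cut at about 15% in these data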
# PP5 counter – counter-screen for PP1 inhibitors: human PP5 phosphatase inhibition; shares compounds with PP1 counter; purified PP5c, OMFP fluorescence; inhibition, % at 6.7 µM; 4% of 1,900 active; AID 2360;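 active = mean PP5 inhibition over triplicate wells above about 9.5% taken from the earlier PP1 screen, limit read from the data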
# Active calls of the source: *; . = no result shown.
SMILES,HCV NS3 hel inh,PP1 counter,HIF act,FID counter,PP5 primary,PP1 inh confirm,PP5 counter
CCOC(=O)C(=CNc1cscc1S(=O)(=O)C(C)C)C(=O)OCC,4.9,-0.5,0.0,-15.4,2.7,.,.
CCn1c(NN)nc2sc3c(c2c1=O)CCC3,18.9,1.8,.,-7.8,0.6,.,.
CCCCN(C)S(=O)(=O)c1ccc(C(=O)Nc2nnc(-c3cccs3)o2)cc1,13.5,32.7*,-0.5,-27.8,4.6,19.5*,-0.2
Oc1c(C(c2ccccn2)N2CCC(Cc3ccccc3)CC2)cc(Cl)c2cccnc12 (stereo not given),2.0,73.5*,0.6,-15.8,4.6,20.3*,1.6
CS(=O)(=O)c1ccccc1-c1nnc(NC(=O)COc2ccc(Cl)cc2)o1,.,-0.4,-0.3,.,-0.3,.,.
CCCCn1c(-c2ccccc2C)nc2cc3[nH]c(=O)c(C(C)C)nc3cc21,-18.2,3.9,-0.2,-38.0,2.9,.,.
O=C(NCC1CCCC(CNC(=O)Nc2ccc(Cl)cn2)C1)Nc1ccc(Cl)cn1 (stereo not given),-21.1,18.9*,-0.1,-32.0,5.6,12.8,5.0
O=C(/C=C/c1cccs1)Nc1ccc(N2CCOCC2)c(S(=O)(=O)Nc2ccccc2Cl)c1,-15.2,5.7,0.5,-11.8,0.9,.,.
c1ccc(CNc2nc(NCc3ccccc3)c3ccccc3n2)cc1,-39.2,34.1*,-5.2,22.0,3.8,23.4*,1.9
CCOC(=O)c1c(S(=O)(=O)N2CCN(C)CC2)c(C)n(C)c1C,4.1,-0.7,-0.6,0.9,-0.8,.,.
COc1cccc2sc(NNC(=O)COc3ccccc3)nc12,-2.5,1.4,-0.7,-7.2,0.0,.,.
COC(=O)c1ccc(C2/C(=C(/O)c3ccc(OC(C)C)cc3)C(=O)C(=O)N2c2cc(C)on2)cc1 (stereo not given),21.4,19.8*,-0.7,-38.4,3.2,8.5,-5.1
CCCCN(CC)S(=O)(=O)c1ccc(C(=O)Nc2nnc(COC)o2)cc1,6.2,19.1*,0.9,-38.9,3.6,6.1,-1.0
COc1cc(Br)cc(/C=N/NC(=O)Cc2ccccc2)c1O,.,18.9*,-0.7,.,0.9,14.3,-4.3
CCOC(=O)Oc1c(OC)cc(C(=O)O[C@@H]2C[C@@H]3CN4CCc5c([nH]c6cc(OC)ccc56)[C@H]4C[C@@H]3[C@H](C(=O)OC)[C@H]2OC)cc1OC,.,19.5*,.,.,-9.2,-0.4,4.6
O=c1[nH]c(CSc2nnc(Nc3ccccc3)s2)nc2ccccc12,-0.6,28.1*,-0.2,-1.6,-1.9,17.9*,-3.4
NC(=O)COC(=O)c1ccccc1SCC(=O)NC1CCCCCC1,-8.6,-3.2,-0.1,-19.0,2.0,.,.
O=C(N/N=C/c1ccc(O)c(O)c1)c1cccc(S(=O)(=O)N2CCCC2)c1,.,-0.8,-0.4,.,-0.9,.,.
Cc1ccc(C(=O)Nc2nc(-c3ccccn3)cs2)cc1S(=O)(=O)N1CCOCC1,.,30.9*,.,.,7.4,35.0*,-1.1
COc1ccc(CNC(=O)C2CCCN2S(=O)(=O)c2ccc(F)cc2)cc1 (stereo not given),6.8,1.9,-0.5,-1.2,-1.1,.,.
Nc1ncnc2oc(-c3ccco3)c(-c3ccco3)c12,22.1,25.2*,-0.1,2.4,1.5,16.1*,-2.3
Cc1noc(NS(=O)(=O)c2ccc(NC(=O)Nc3ccc(Cl)c(Cl)c3)cc2)c1C,4.8,17.7*,0.0,18.3,6.0,10.8,0.0
Oc1ccc(Nc2nc(N3CCCC3)c3ccccc3n2)cc1,-10.8,7.0,0.2,20.1,-0.1,.,.
O=C(NCc1ccc2c(c1)OCO2)C1CC(=O)N(CCc2ccc(Cl)cc2)C1 (stereo not given),-11.1,0.1,-0.1,-27.6,-0.6,.,.
Cc1sc(N)c(C(=O)c2ccccc2)c1C,-10.6,-3.7,0.4,-6.1,1.0,.,.
SMILES,HCV NS3 hel inh,PP1 counter,HIF act,FID counter,PP5 primary,PP1 inh confirm,PP5 counter
CCc1ccccc1NC(=O)CNC(=O)CCNC(=O)Nc1ccccc1,.,-0.5,.,.,0.9,.,.
COc1ccc(CN(CC(O)COc2cccc3[nH]cc(C)c23)C(C)(C)C)cc1 (stereo not given),-14.9,0.5,-2.1,-3.5,2.4,.,.
CSc1ccccc1C(=O)OCC(=O)NC1CCS(=O)(=O)C1 (stereo not given),-2.3,-2.3,0.1,6.3,2.0,.,.
COc1ccc(-c2csc(NC(=O)c3ccccc3NS(=O)(=O)c3ccc(F)c(F)c3)n2)cc1,5.1,27.2*,0.9,14.2,11.7*,24.2*,7.3
NCCCC[C@H]1CNC(=O)C(=O)N1CCCCC1CCCCC1,.,-3.6,0.1,.,0.6,.,.
CCOc1ccc(C2C(C(C)=O)=C(O)C(=O)N2CCc2c[nH]c3ccccc23)cc1 (stereo not given),33.9,22.3*,0.5,-41.3,4.8,28.9*,-1.0
Cc1cccc(Nc2nnc(SCC(=O)c3ccc(Br)s3)s2)c1C,8.2,20.7*,-0.4,-13.4,0.8,21.2*,7.1
COc1cccc(/C=N/NC(=O)N/N=C/c2cccc(OC)c2O)c1O,-1.6,21.5*,2.9,-42.3,-0.2,16.0*,-6.6
O=C(Nc1nnc(-c2ccc(F)cc2)o1)c1cccc([N+](=O)[O-])c1,12.1,18.9*,-0.2,-0.4,1.3,16.5*,3.1
COc1ccc(-c2nnc(NC(=O)c3ccc(S(=O)(=O)N4COCC4(C)C)cc3)o2)cc1,7.6,29.7*,-0.3,-16.8,0.9,28.7*,-1.1
Oc1c(C(c2ccccc2Cl)N2CCCC2)ccc2cccnc12 (stereo not given),10.0,20.7*,59.0*,-9.9,-1.4,10.8,0.4
O=C(COc1ccccc1)Nc1nnc(-c2ccc3c(c2)CCCC3)o1,2.5,26.5*,1.8,-9.7,2.9,27.2*,1.5
O=C1N/C(=N/O)S/C1=C/c1cccc([N+](=O)[O-])c1,3.0,-1.2,0.2,-5.3,-0.4,.,.
COc1ccc(CNCCC(c2ccc(OC(C)C)cc2)c2ccccc2OC)cc1 (stereo not given),-46.4,12.8,-3.9,22.3,1.9,.,.
Cc1ccccc1/C=N/Nc1nc2ccccc2[nH]1,-0.2,4.4,2.5,14.2,0.7,.,.
CCN(CC)S(=O)(=O)c1ccc(N2CCCCC2)c(NC(=O)/C=C/c2ccc(OC)c(OC)c2)c1,-23.0,4.2,-0.5,-17.1,-0.1,.,.
Cc1ccc(NC(=S)N(CCN2CCOCC2)Cc2cc3cc4c(cc3[nH]c2=O)OCO4)cc1,-8.6,-1.1,-0.7,3.7,-2.1,.,.
CCOc1ccc(S(=O)(=O)NCCC(=O)N2CC(C)CC(C)C2)cc1 (stereo not given),.,78.9*,-0.1,.,-0.5,-5.9,-4.9
Cc1cccc(CCNC(=O)CCc2nnc(CCc3ccccc3)o2)n1,9.8,-3.0,0.3,-12.3,3.2,.,.
C=CCc1ccc(OCCCCNC2CCCC2)c(OC)c1,1.1,0.9,-0.1,16.1,-1.0,.,.
CCCCC(=O)NC(c1ccccc1)c1ccc2cccnc2c1O (stereo not given),26.4,21.3*,48.0*,-30.4,1.8,12.9,-5.2
